The list is not random: actives were taken first. Their share in the collection is about 2.3%.
CRFR2-BP antag = antagonists of CRF-BP/CRF-R2 complex, primary screen, cell-based, HEK293, calcium dye fluorescence, uHTS | CRF-induced calcium fluorescence | inhibition, % at 11.8 µM | 350,000 compounds, 0.59% hits | AID 588475, 2011;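 active = inhibition of the ligand-induced calcium signal above about 50% at the single tested concentration, limit read from the data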
CRFBP-R2 agonist = agonists of CRF-BP/CRF-R2 complex, primary screen, cell-based, HEK293, calcium dye fluorescence, uHTS | CRF-binding protein / CRF receptor 2 complex (human) | calcium dye fluorescence (FLIPR); percent of saturating CRF peptide response | activation, % at 13.2 µM | 350,000 compounds, 0.46% hits;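 active = activation of at least 50%, plus an integration ratio under a set limit after plate pattern correction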;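 also: plate controls were neutral control wells without compound for no effect and CRF at EC100 for full effect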
CSN inh = inhibitors of CSN-mediated cullin deneddylation, primary screen, biochemical, fluorescence polarization, uHTS; COP9 signalosome complex subunit 5 (Homo sapiens), Q92905; Purified CSN, SCF-Nedd8-OG deneddylation; inhibition, % at 12.5 µM; 360,000 compounds, 0.38% hits;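 active = pattern-corrected inhibition above about 35%, with an unprinted fluorescence ratio check between 0.5 and 1.5, limit read from the data, passing the limit was not always enough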;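 also: 0% = enzyme with substrate and 100% = substrate without enzyme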
Target sequence (Q92905 whole entry, looked up, one chain of several): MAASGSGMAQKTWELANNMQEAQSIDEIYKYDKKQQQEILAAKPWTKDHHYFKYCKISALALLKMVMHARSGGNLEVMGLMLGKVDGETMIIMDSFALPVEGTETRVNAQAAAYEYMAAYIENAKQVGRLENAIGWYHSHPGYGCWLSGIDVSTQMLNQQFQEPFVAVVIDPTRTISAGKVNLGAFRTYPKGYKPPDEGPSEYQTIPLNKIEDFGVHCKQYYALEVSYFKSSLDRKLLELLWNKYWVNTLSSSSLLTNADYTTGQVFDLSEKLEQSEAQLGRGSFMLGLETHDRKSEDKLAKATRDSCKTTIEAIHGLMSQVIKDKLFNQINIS
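Assay system: purified human Csn5 enzyme expressed in HEK293T cells; measure: % inhibition; also added: SCFSkp2-Nedd8OG substrate at 10 nM final; technique: fluorescence polarization; times: reaction 90 min, room temperature; medium: Tris buffer pH 7.5, NaCl, DTT, Tween-20, trehalose, ovalbumin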
HNF4A DNA FP = change in binding of human HNF4A to DNA, primary screen, biochemical, fluorescence polarization, FITC-DNA; 360,000 compounds, 0.3% hits; Hepatocyte nuclear factor 4-alpha (Homo sapiens), P41235; activity change, % at 10 µM; 1 h; in the data active = activity change above about 30%, passing the limit was not always enough
TPT1 inhibitor = Candida albicans TPT1 enzyme inhibitors, primary screen, biochemical, fluorescence polarization. tRNA 2'-phosphotransferase TPT1 (Candida albicans SC5314). recombinant caTPT1, FP RNA substrate dephosphorylation. inhibition, % at 5 µM. 300,000 compounds, 0.81% hits;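 active = inhibition above the mean of all tested compounds plus 3 SD, set per screening campaign, cut at about 24% in these data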;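 also: plate controls were DMSO alone for no effect and ferristatin control at 100 nM for full effect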
Rpn11 block = Rpn11 (PSMD14) deubiquitinase inhibitors, primary screen, biochemical, fluorescence polarization, uHTS | calls only at 20 µM | human 26S proteasome, Ub4-pepOG fluorescence polarization; 20S core pre-blocked with epoxomicin | 26S proteasome non-ATPase regulatory subunit 14 (Homo sapiens), O00487 | AID 588493, 2011 | 360,000 compounds, 0.59% hits;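 active = inhibition at 20 µM, scaled to each plate's controls, above about 33%, limit read from the data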
Numbers without * were called inactive; i = inactive; nt = no result shown; + = active, no number.

SMILES	CRFR2-BP antag	CRFBP-R2 agonist	CSN inh	HNF4A DNA FP	TPT1 inhibitor	Rpn11 block
CC12C=CC3(O1)C(C(=O)N(c1cccnc1)C3C(=O)NC1CCCCC1)C2C(=O)Nc1ccccc1 (stereo not given)	7	1	1	5	0	i
CCc1cc(=O)oc2cc3occ(-c4ccc(OC)c(F)c4)c3cc12	9	0	37*	30	-1	i
CCc1ccc(-c2nnn(CC(=O)N(C3CCCC3)C3CCS(=O)(=O)C3)n2)cc1 (stereo not given)	3	-1	-2	-2	nt	i
O=C(O)CCCN1C(=O)/C(=C\c2ccccc2OCc2ccccc2)SC1=S	9	0	4	51*	-2	i
CCCC(=O)OCCNc1cc(Sc2nccn2C)c2nonc2c1[N+](=O)[O-]	52*	-2	1	-3	2	i
O=C(Nc1ccc(C(F)(F)F)cc1)c1ccc(NC(=O)C2CCCO2)cc1 (stereo not given)	19	-1	13	23	2	+
CC(C)(C)C1=CC(O)(c2ccccc2)C=C(C(C)(C)C)C1=O	-1	-1	4	-6	-2	i
CCOC(=O)C1/C(=N\O)CC(C)(O)C(C(=O)OCC)C1c1ccc(OC)c(OC)c1 (stereo not given)	12	-1	3	-2	-1	i
CC1CCc2c(C(=O)Nc3ccccn3)csc2C1 (stereo not given)	57*	-1	4	5	-3	i
C/C(=N\NC(=S)Nc1ccc(C)cc1)c1cccc(N)c1	17	179*	0	1	-1	i
COC(=O)c1cn(NC(=O)c2ccc(F)cc2)c(=O)c2ccccc12	105*	0	-2	2	-3	i
COc1ccc(-c2cc(-c3ccc(Cl)cc3)c(C#N)c(SCC(=O)O)n2)cc1	23	0	41*	-6	-2	i
CCN/C=C(\C#N)S(=O)(=O)c1ccc(Br)cc1	3	2	100*	1	0	i
CC(=O)N1CCc2cc(S(=O)(=O)CCC(=O)NCc3ccc(C)o3)ccc21	7	0	1	-2	-4	i
CCOC(=O)C1CCN(c2ncnc3c2cnn3C)CC1	-10	4	-2	101*	4	i
CC1=C(C(=O)NCc2ccc(Cl)cc2)C2(CCC(C)CC2)OC1=O (stereo not given)	0	3	-2	2	0	i
Cc1[nH]c(C)c(S(=O)(=O)N2CCN(c3cccc(Cl)c3)CC2)c1C(=O)N1CCCC1	-14	0	-3	5	-3	i
CN1CCN(C(=O)c2cnc(Cc3c[nH]c4ccccc34)c(I)c2)CC1	nt	nt	62*	7	nt	i
CCOc1ccc(NS(=O)(=O)c2ccc(C(=O)N3CCCC(C)C3)cc2)cc1 (stereo not given)	-26	55*	2	2	2	i
C/C(=N\NC(=O)c1ccncc1)c1cc2ccccc2oc1=O	-9	0	2	2	5	i
Cc1sc2ncnc(OCC(=O)NC(C)C)c2c1C	90*	10	-4	-2	0	i
COc1cccc(C2c3c(oc4ccccc4c3=O)C(=O)N2Cc2ccco2)c1 (stereo not given)	19	-1	-1	-1	5	i
Cc1cc(F)ccc1S(=O)(=O)Nc1nc2ccccc2nc1Cl	21	-1	4	-3	0	i
O=C(CCc1nnc2ccc(NCc3ccco3)nn12)N1CCN(c2ccccc2F)CC1	52*	2	1	1	3	i
Cn1c(=O)n(Cc2ccccc2F)c2ccccc21	-16	-1	-4	-4	-1	i
SMILES	CRFR2-BP antag	CRFBP-R2 agonist	CSN inh	HNF4A DNA FP	TPT1 inhibitor	Rpn11 block
CSCCC(NC(=O)c1ccco1)C(=O)N1CC=C(c2ccccc2)CC1 (stereo not given)	-81	53*	-3	2	-1	i
CCN1CCN(Cc2c(C(=O)N/N=C(\C)c3ccc(Cl)c(Cl)c3)nnn2-c2nonc2N)CC1	nt	nt	nt	nt	-3	nt
CC(=O)c1ccc(N2CCN(C(=O)c3ccc(-c4ccccc4)cc3)CC2)cc1	18	-1	9	-4	2	i
CCOC(=O)c1sc(NNC(=O)c2ccc(F)cc2)nc1C	-10	1	-2	3	1	i
Cc1ccccc1NC(=O)Cc1nc(COC(=O)c2cc([N+](=O)[O-])ccc2NCCO)cs1	61*	2	0	0	2	i
COc1ccc(N=C2NC(=O)S/C2=C\c2ccc(N(C)C)cc2)cc1	-155	98*	13	21	7	i
C=CC[C@@H](CC(=O)NCCO)C(=O)N[C@@H](COC(=O)[C@@H](CC=C)Cc1ccc(F)cc1)Cc1c[nH]c2ccccc12	-5	4	-1	2	nt	i
CCOc1ccc(-n2c(SCC(=O)NCc3ccco3)nc3c([nH]c4ccccc43)c2=O)cc1	78*	0	3	-2	1	i
CCN1/C(=C/C=C2/SC(=Nc3cccc4ncccc34)N(C)C2=O)Sc2ccccc21	-18	13	50*	104	nt	nt
COc1cccc(CN(C)C(=O)c2cccc(S(=O)(=O)N3CCN(c4ccccc4)CC3)c2)c1OC	117*	0	2	-4	nt	i
CNc1ccc2c3c(cccc13)C(=O)N(C)C2=O	-118	170*	-74	-91	-63	i
CC1CCN(C(=O)C2CCN(S(=O)(=O)c3cccs3)CC2)CC1	106*	0	-2	4	1	i
CCN(CC(=O)Nc1c(F)cccc1F)C(=O)CCOc1ccc(C)cc1	3	-1	6	4	0	i
Cc1ccc2c(c1)N(C(=O)CCC(=O)N1CCN(c3ccccn3)CC1)CCO2	-31	55*	-7	-2	2	i
COc1ccc(F)cc1S(=O)(=O)NCC(=O)NCc1cc(=O)n(C)c(=O)n1C	76*	0	0	0	0	i
Nc1c(/C=C2/C=CC(=O)C(O)=C2)c(=O)nc2sc(CC(=O)N3CCCCC3)nn12	-21	14	83	-24	2	nt
COc1ccc(CNCCS(=O)(=O)NCc2ccc(OC)cc2)cc1	6	-4	2	-3	nt	i
CCOC(=O)/C(=N/Nc1ccccc1)Sc1nnnn1-c1ccc(C)cc1	-3	-2	0	1	-5	i
Cc1nn(-c2ccccc2)c(Cl)c1CN(C(=O)CCl)c1ccc(Cl)cc1	78*	0	9	-1	-3	i

Screens as filed in PubChem.
